Assay results from different studies.
UDP-N-acetylglucosamine--dolichyl-phosphate N-acetylglucosaminephosphotransferase: UDP-N-acetylglucosamine--dolichyl-phosphate N-acetylglucosaminephosphotransferase (Homo sapiens, UniProt Q9H3H5)
MPO: Myeloperoxidase (MPO, Homo sapiens, UniProt P05164)
CES2: Cocaine esterase (CES2, Homo sapiens, UniProt O00748)
CHRM5: Muscarinic acetylcholine receptor M5 (CHRM5, Homo sapiens, UniProt P08912)

SMILES	target	assay	setting	IC50 [µM]
O=C(O[C@@H]1[C@@H](O)[C@H](Oc2cc(O)c3c(c2)O[C@H](c2ccccc2)CC3=O)O[C@@H]2COC(=O)c3cc(O)c(O)c(O)c3-c3c(cc(O)c(O)c3O)C(=O)O[C@@H]12)c1cc(O)c(O)c(O)c1	Protein disulfide-isomerase A6 (PDIA6, Homo sapiens, UniProt Q15084)	enzyme activity, inhibitor, fluorescence		1.5
CO[C@H]1[C@H](O[C@H]([C@H]2O[C@@H](n3ccc(=O)[nH]c3=O)[C@H](O)[C@@H]2O)[C@H](NCCCNC(=O)[C@@H](NC(=O)[C@@H](NC(=O)N[C@H](C(=O)O)C(C)C)[C@@H]2CCN=C(N)N2)[C@@H](OC(=O)CCCCCCCCCCCCN(O)C(=N)N)C(C)C)C(=O)O)O[C@H](CN)[C@H]1O	UDP-N-acetylglucosamine--dolichyl-phosphate N-acetylglucosaminephosphotransferase	enzyme activity, inhibitor		0.18
NC/C(=C\F)COc1cccc(Cn2c(=S)[nH]c(=O)c3[nH]cnc32)c1	MPO	enzyme activity, inhibitor, fluorescence		0.017
CCc1cc2c(cc1N1CCC(N3CCOCC3)CC1)C(C)(C)c1[nH]c3cc(C#N)ccc3c1C2=O	CES2	enzyme activity, inhibitor, fluorescence	with preincubation	> 100
NCC(=O)O	ltaA (Aeromonas jandaei, UniProt O07051)	enzyme activity, inhibitor		990
Cc1nn(-c2nc3ccccc3[nH]2)c(O)c1C(c1ccccn1)c1c(C)nn(-c2nc3ccccc3[nH]2)c1O	Cyclic GMP-AMP synthase (CGAS, Homo sapiens, UniProt Q8N884)	enzyme activity, inhibitor		> 40
CO[C@H]1[C@H](O[C@H]([C@H]2O[C@@H](n3ccc(=O)[nH]c3=O)[C@H](O)[C@@H]2O)[C@H](NCCCNC(=O)[C@@H](NC(=O)[C@@H](NC(=O)N[C@H](C(=O)O)C(C)C)[C@@H]2CCN=C(N)N2)[C@@H](O)C(C)C)C(=O)O)O[C@H](CN)[C@H]1O	UDP-N-acetylglucosamine--dolichyl-phosphate N-acetylglucosaminephosphotransferase	enzyme activity, inhibitor		> 50
COc1cc2c(cc1OC)C(=O)/C(=C/c1cc3ccccc3c3ccccc13)C2	CES2	enzyme activity, inhibitor, fluorescence	with preincubation	2.98
CC[N+](CC)(CC)Cc1ccccc1.CC[N+](CC)(CC)Cc1ccccc1.[Br][Co-2]([Br])([Br])[Br]	MPO	enzyme activity, inhibitor, absorbance		8.53
COc1cc2c(cc1OC)C(=O)/C(=C/c1ccc(C)cc1F)C2	CES2	enzyme activity, inhibitor, fluorescence	with preincubation	> 100
CC(C)OCCn1c(=S)[nH]c(=O)c2[nH]ccc21	MPO	enzyme activity, inhibitor, fluorescence		0.038
O=C(CCNC(=O)CNC(=O)CC(c1ccccc1)(c1ccccc1)c1ccccc1)NCC1CCN(Cc2ccc(F)cc2)CC1	CHRM5	ligand displacement, radioligand	cell membranes	35.2
Cn1cc(C2=C(c3cn(CCCSC(=N)N)c4ccccc34)C(=O)NC2=O)c2ccccc21	Serine/threonine-protein kinase 10 (STK10, Homo sapiens, UniProt O94804)	enzyme activity, inhibitor		0.118
O=C(CCNC(=O)CNC(=O)CC(c1ccccc1)(c1ccccc1)c1ccccc1)NC[C@@H]1CCCN(Cc2cccnc2F)C1	CHRM5	ligand displacement, radioligand	cell membranes	> 30
O=C(c1ccc(F)c(F)c1Nc1ccc(I)cc1F)N1CC(O)([C@@H]2CCCCN2)C1	CES2	enzyme activity, inhibitor, fluorescence	with preincubation	> 100
